The subject of one assay is MCF7. The assay is described as follows: Cytotoxicity against human MCF7 cells after 72 hrs by MTT assay. The assay is classed as functional, cell-based. The settings on record: MCF7, 72 h. The gist of the method: (§1)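 Cells were seeded at 1×10⁴ per well and preincubated 18 h at 37 °C, 5% CO₂. They were then exposed to 1–256 μM for 72 h with DMSO ≤0.25%. MTT was added for 2 h and formazan was solubilized in extraction buffer before reading OD at 570 nm. IC50 is mean ± SD of three independent experiments. HEK is the normal-cell line; cancer lines were grown in DMEM with 10% serum.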
On the technique in general: Tetrazolium assays rely on reduction of a dye to a coloured formazan, in cell work by metabolically active cells.

Assay [1] deals with HeLa. The assay is described as follows: Cytotoxicity against human HeLa cells after 72 hrs by MTT assay. Format: functional, cell-based. The gist of the method:
as §1

The next assay has as its system K562. Put plainly: Cytotoxicity against human K562 cells after 72 hrs by MTT assay. As to conditions: K562, 72 h. The assay is classed as functional, cell-based. The gist of the method:
as §1

Assay [2] can be described thus: Cytotoxicity against HEK cells after 72 hrs by MTT assay. Format: cell-based. As to conditions: Homo sapiens, HEK293, 72 h. The gist of the method: as §1
Assay [3] deals with HEK293. The assay is described as follows: Selectivity index, ratio of IC50 for HEK cells to IC50 for human MCF7 cells. Format: functional. The gist of the method: (§2)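 Selectivity index is IC50 in normal HEK cells divided by IC50 in the cancer cell line.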
The test system of assay [4] is HeLa. The assay is described as follows: Selectivity index, ratio of IC50 for HEK cells to IC50 for human HeLa cells. Format: functional. The gist of the method:
as §2

For assay [5], the system named is HEK293. Put plainly: Selectivity index, ratio of IC50 for HEK cells to IC50 for human K562 cells. Format: functional. The gist of the method: as §2

For `COc1cc2nc(C)n(-c3ccccc3Cn3ccnn3)c(=O)c2cc1OC`, the IC50 (in general, the midpoint of a concentration-inhibition curve) in the assay on MCF7 came out at 23.7 µM; with HeLa [1], 12.6 µM; in the assay with K562, 28.8 µM; in assay [2], 98 µM. The “Ratio IC50” value in the assay with HEK293 [3] came to 4.13; with HeLa [4] it was 7.77; with HEK293 [5], 3.4.
Turning to `COc1ccc(-c2cn(Cc3ccccc3-n3c(C)nc4cc(OC)c(OC)cc4c3=O)nn2)cc1`, the IC50 with MCF7 was 14 µM; in the assay on HeLa [1], 11.9 µM; with K562 it was 22.4 µM; in assay [2], 72 µM. Besides, the “Ratio IC50” value turned out to be 5.15 in the assay with HEK293 [3], 6.06 in the assay on HeLa [4] and 3.2 in the assay on HEK293 [5].
`COc1cc2nc(C)n(-c3ccccc3Cn3cc(-c4cc5ccccc5c5ccccc45)nn3)c(=O)c2cc1OC`: the IC50 in the assay with MCF7 was 13.2 µM; in the assay with HeLa [1], 12.8 µM; with K562, 25.6 µM; in assay [2] it was 89 µM. Also, the “Ratio IC50” value in the assay on HEK293 [3] amounted to 6.72; in the assay on HeLa [4], 6.95; in the assay with HEK293 [5] it was 3.47.
For `Cc1nc2ccccc2c(=O)n1-c1ccccc1Cn1ccnn1`, the concentration for half-maximal inhibition (IC50) in the assay on MCF7 worked out at 15.3 µM; in the assay with HeLa [1], 16.4 µM; in the assay on K562, 22.4 µM; in assay [2] it was 76 µM. Further, the “Ratio IC50” value with HEK293 [3] was 4.97; with HeLa [4], 4.62; in the assay with HEK293 [5] it was 3.39.
`COc1ccc(-c2cn(Cc3ccccc3-n3c(C)nc4ccccc4c3=O)nn2)cc1`: the IC50 with MCF7 came to 14.4 µM; with HeLa [1], 12.8 µM; with K562, 22.4 µM; in assay [2] it was 116 µM. Also, the results for the “Ratio IC50” value in the assay on HEK293 [3], in the assay on HeLa [4] and with HEK293 [5] were 8.05, 9.06 and 5.17, respectively.
Regarding `COc1cc2nc(C)n(-c3ccccc3Cn3cc(CCO)nn3)c(=O)c2cc1OC`, the IC50 amounted to 14 µM in the assay with MCF7, 16 µM with HeLa [1], 26.6 µM in the assay with K562 and 124 µM in assay [2]. Moreover, the “Ratio IC50” value in the assay with HEK293 [3] is on record as 8.85; in the assay with HeLa [4], 7.75; in the assay on HEK293 [5], 4.66.
Turning to `COc1cc2nc(C)n(-c3ccccc3Cn3cc(-c4cccc(C)c4)nn3)c(=O)c2cc1OC`, the IC50 in the assay with MCF7 is 18 µM; in the assay on HeLa [1] it was 14.4 µM; in the assay with K562, 31.5 µM; in assay [2], 56 µM. Also, the “Ratio IC50” value in the assay on HEK293 [3] is reported as 3.1; in the assay on HeLa [4], 3.88; in the assay with HEK293 [5], 1.77.
`COc1cc2nc(C)n(-c3ccccc3Cn3cc(CO)nn3)c(=O)c2cc1OC`: the IC50 is 15.8 µM with MCF7, 11.9 µM in the assay on HeLa [1], 28 µM in the assay on K562 and 110 µM in assay [2]. Further, the “Ratio IC50” value in the assay with HEK293 [3] was 6.94; in the assay on HeLa [4] it was 9.25; in the assay with HEK293 [5], 3.92.
Regarding `COc1cccc(-c2cn(Cc3ccccc3-n3c(C)nc4cc(OC)c(OC)cc4c3=O)nn2)c1`, the IC50 in the assay with MCF7 came to 15.1 µM; with HeLa [1], 11.9 µM; with K562, 22.4 µM; in assay [2], 51 µM. Moreover, the results for the “Ratio IC50” value in the assay on HEK293 [3], in the assay with HeLa [4] and in the assay on HEK293 [5] were 3.37, 4.29 and 2.27, respectively.
Consider `COc1cc2nc(C)n(-c3ccccc3Cn3nnc4ncccc43)c(=O)c2cc1OC`, for which the IC50 in the assay with MCF7 stood at 18.6 µM; in the assay with HeLa [1], 11.9 µM; in the assay on K562, 19.7 µM; in assay [2], 79 µM. Further, the entries for the “Ratio IC50” value with HEK293 [3], in the assay with HeLa [4] and in the assay with HEK293 [5] were 4.25, 6.64 and 4.01, respectively.
Consider `CCCCCC(O)c1cn(Cc2ccccc2-n2c(C)nc3cc(OC)c(OC)cc3c2=O)nn1` (centres undefined), for which the IC50 turned out to be 17.9 µM in the assay on MCF7, 16 µM in the assay with HeLa [1], 22.9 µM with K562 and 48 µM in assay [2]. Besides, the “Ratio IC50” value with HEK293 [3] is reported as 2.68; with HeLa [4], 3; with HEK293 [5], 2.09.
As to `CCCCCCc1cn(Cc2ccccc2-n2c(C)nc3cc(OC)c(OC)cc3c2=O)nn1`, the concentration for half-maximal inhibition (IC50) in the assay on MCF7 was 17.7 µM; in the assay with HeLa [1] it was 14.6 µM; with K562 it was 24 µM; in assay [2], 53 µM. Also, the “Ratio IC50” value was 2.98 in the assay on HEK293 [3], 3.62 in the assay on HeLa [4] and 2.2 in the assay on HEK293 [5].
Take `COc1ccc2cc(-c3cn(Cc4ccccc4-n4c(C)nc5cc(OC)c(OC)cc5c4=O)nn3)ccc2c1`: the IC50 in the assay with MCF7 came out at 18.2 µM; with HeLa [1], 14.6 µM; with K562, 28 µM; in assay [2] it was 68 µM. Moreover, the results for the “Ratio IC50” value with HEK293 [3], with HeLa [4] and in the assay on HEK293 [5] were 3.74, 4.65 and 2.42, respectively.
In the case of `COc1cc2nc(C)n(-c3ccccc3Cn3cc(-c4ccccc4)nn3)c(=O)c2cc1OC`, the IC50 in the assay on MCF7 is 9.19 µM; in the assay with HeLa [1] it was 13.7 µM; in the assay on K562 it was 25.6 µM; in assay [2], 64 µM. The “Ratio IC50” value in the assay on HEK293 [3] amounted to 6.96; with HeLa [4], 4.66; in the assay with HEK293 [5] it was 2.5.
As to `COc1cc2nc(C)n(-c3ccccc3Cn3cc(-c4ccc(-c5ccccc5)cc4)nn3)c(=O)c2cc1OC`, the IC50 worked out at 10.5 µM in the assay with MCF7, 14.2 µM in the assay on HeLa [1], 22.4 µM in the assay on K562 and 71 µM in assay [2]. In addition, the “Ratio IC50” value is given as 6.78 with HEK293 [3], 5.01 with HeLa [4] and 3.16 in the assay on HEK293 [5].
On to `COc1cc2nc(C)n(-c3ccccc3Cn3cc(-c4cccnc4)nn3)c(=O)c2cc1OC`, for which the half-maximal inhibitory concentration (IC50) in the assay with MCF7 was found to be 10.2 µM; in the assay with HeLa [1], 13.2 µM; in the assay on K562, 20 µM; in assay [2], 54 µM. Besides, the “Ratio IC50” value came to 5.3 with HEK293 [3], 4.07 in the assay on HeLa [4] and 2.7 in the assay with HEK293 [5].
Take `CCCc1cn(Cc2ccccc2-n2c(C)nc3cc(OC)c(OC)cc3c2=O)nn1`: the IC50 with MCF7 amounted to 14.4 µM; in the assay on HeLa [1] it was 13.2 µM; with K562 it was 22.4 µM; in assay [2] it was 74 µM. In addition, the “Ratio IC50” value in the assay on HEK293 [3] worked out at 5.13; with HeLa [4] it was 5.58; with HEK293 [5], 3.3.

These data come from ChEMBL document CHEMBL3414548, “Luotonin-A based quinazolinones cause apoptosis and senescence via HDAC inhibition and activation of tumor suppressor proteins in HeLa cells” (Eur J Med Chem, 2015).
